Experimental data published in ChEMBL document CHEMBL1122190, “Mammary tumor inhibiting effect of 3,3'-diacetoxy-alpha, beta-dialkylstilbenes and of related stilbene oxides” (1982).

What was measured:
[1] = target: T1, Estrogen receptor (Mus musculus) (UniProt O08537+P19785); test: Uterotrophic activity in mice at 10 ug dose; assay type: functional, tissue-based; conditions: Uterus
Procedure, shortened: (§1)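 Dorfman uterine weight test in immature female NMRI mice, ten per group, 20 days old and 10-12 g at start. Compounds were given in olive oil sc once daily for 3 days. Mice were killed 24 h after the last injection, and uteri were removed, dried at 100 °C for 24 h and weighed.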

[2] = target: T1, Estrogen receptor (Mus musculus); test: Uterotrophic activity in mice at 500 ug dose; assay type: functional, tissue-based; conditions: Uterus
Procedure, shortened: (§2)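 Dorfman uterine weight test in immature female NMRI mice (20 days old at start, 10-12 g; ten per group). Compound given sc daily in olive oil for 3 days. Animals killed 24 h after last injection; uteri removed, dried at 100 °C for 24 h and weighed.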

[3] = target: T1, Estrogen receptor (Mus musculus); test: Antiuterotrophic activity in mice at 100 ug dose; assay type: functional; procedure, shortened: as §1
[4] = target: T1, Estrogen receptor (Mus musculus); test: Antiuterotrophic activity in mice at 250 ug dose; assay type: functional; procedure, shortened: as §1
[5] = target: T1, Estrogen receptor (Mus musculus); test: Antiuterotrophic activity in mice at 25 ug dose; assay type: functional; procedure, shortened: as §1
[6] = target: T1, Estrogen receptor (Mus musculus); test: Antiuterotrophic activity in mice at 5 ug dose; assay type: functional; procedure, shortened: as §1
[7] = target: T1, Estrogen receptor (Mus musculus); test: Uterotrophic activity in mice at 100 ug dose; assay type: functional, tissue-based; conditions: Uterus; procedure, shortened: as §1
[8] = target: T1, Estrogen receptor (Mus musculus); test: Percent inhibition of estrone-stimulated uterine growth in immature mouse at 100 ug dose; assay type: functional; procedure, shortened: as §1
[9] = target: T1, Estrogen receptor (Mus musculus); test: Percent inhibition of estrone-stimulated uterine growth in immature mouse at 250 ug dose; assay type: functional; procedure, shortened: as §1
[10] = target: T1, Estrogen receptor (Mus musculus); test: Percent inhibition of estrone-stimulated uterine growth in immature mouse at 25 ug dose; assay type: functional; procedure, shortened: as §1
[11] = target: T1, Estrogen receptor (Mus musculus); test: Percent inhibition of estrone-stimulated uterine growth in immature mouse at 5 ug dose; assay type: functional; procedure, shortened: as §1
[12] = tested on: Mus musculus; test: Effect on estrogen and progesterone receptors positive hormone-dependent postmenopausal human mammary carcinoma tumor growth in nude mice at 2.4 mg/kg/day; assay type: functional
Procedure, shortened: (§3)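 Nude mice carried serially transplanted hormone-dependent human mammary carcinoma. Compounds in olive oil were given sc 6 times a week for 4-5 weeks. Two tumor diameters were measured weekly, and size at treatment start was set as 1. Tumor size was averaged after 5 weeks of therapy.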

[13] = tested on: Estrogen receptor (Bos taurus); test: In vitro relative binding affinity for Estrogen receptor compared to [3H]estradiol
[14] = target: T1, Estrogen receptor (Mus musculus); conditions: Uterus
[15] = tested on: Mus musculus; test: Effect on estrogen and progesterone receptors positive hormone-dependent postmenopausal human mammary carcinoma tumor growth in nude mice at 3.0 mg/kg/day; assay type: functional; procedure, shortened: as §3
[16] = target: T1, Estrogen receptor (Mus musculus); test: Uterotrophic activity in mice at 1 ug dose; assay type: functional, tissue-based; conditions: Uterus; procedure, shortened: as §1
[17] = target: T1, Estrogen receptor (Mus musculus); test: Uterotrophic activity in mice at 50 ug dose; assay type: functional, tissue-based; conditions: Uterus; procedure, shortened: as §2
[18] = tested on: Mus musculus; test: Effect on estrogen and progesterone receptors positive hormone-dependent postmenopausal human mammary carcinoma tumor growth in nude mice at 2.6 mg/kg/day; assay type: functional; procedure, shortened: as §3
[19] = tested on: Mus musculus; test: Effect on estrogen and progesterone receptors positive hormone-dependent postmenopausal human mammary carcinoma tumor growth in nude mice at 2.8 mg/kg/day; assay type: functional; procedure, shortened: as §3

T1 sequence (O08537 whole entry, looked up): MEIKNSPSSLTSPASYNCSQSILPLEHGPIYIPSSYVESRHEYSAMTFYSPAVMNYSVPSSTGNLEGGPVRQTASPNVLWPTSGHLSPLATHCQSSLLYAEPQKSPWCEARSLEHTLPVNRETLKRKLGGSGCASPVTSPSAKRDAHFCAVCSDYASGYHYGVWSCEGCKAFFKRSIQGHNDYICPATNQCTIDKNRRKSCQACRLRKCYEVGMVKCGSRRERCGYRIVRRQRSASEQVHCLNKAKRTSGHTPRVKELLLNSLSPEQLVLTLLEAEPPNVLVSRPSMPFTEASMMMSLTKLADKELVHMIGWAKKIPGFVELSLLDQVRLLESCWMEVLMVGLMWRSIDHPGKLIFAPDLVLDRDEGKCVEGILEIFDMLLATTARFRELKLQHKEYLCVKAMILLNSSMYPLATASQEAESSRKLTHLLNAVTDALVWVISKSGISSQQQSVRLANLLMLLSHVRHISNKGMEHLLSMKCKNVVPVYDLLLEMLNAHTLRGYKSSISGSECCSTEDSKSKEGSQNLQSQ
T1 sequence (P19785 whole entry, looked up): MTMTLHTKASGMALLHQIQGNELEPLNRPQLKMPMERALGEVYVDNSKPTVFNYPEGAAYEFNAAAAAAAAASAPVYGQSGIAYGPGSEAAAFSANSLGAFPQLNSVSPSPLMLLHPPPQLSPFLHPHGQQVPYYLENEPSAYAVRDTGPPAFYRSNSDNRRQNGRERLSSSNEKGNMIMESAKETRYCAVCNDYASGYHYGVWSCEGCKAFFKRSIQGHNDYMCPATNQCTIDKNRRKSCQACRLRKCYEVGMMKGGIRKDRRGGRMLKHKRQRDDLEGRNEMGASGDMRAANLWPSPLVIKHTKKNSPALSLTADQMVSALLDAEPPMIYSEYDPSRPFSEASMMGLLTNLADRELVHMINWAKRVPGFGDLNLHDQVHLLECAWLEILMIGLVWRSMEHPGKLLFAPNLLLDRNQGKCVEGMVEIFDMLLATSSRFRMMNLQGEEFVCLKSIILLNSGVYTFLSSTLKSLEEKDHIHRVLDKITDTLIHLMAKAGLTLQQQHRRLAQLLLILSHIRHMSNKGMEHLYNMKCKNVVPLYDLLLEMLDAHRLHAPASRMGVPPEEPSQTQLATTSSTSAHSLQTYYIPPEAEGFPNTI

## CC(=O)Oc1cccc(C2(C)OC2(C)c2cccc(OC(C)=O)c2)c1 (configuration not stated)
[1]
  Effect: 17
[2]
  Effect: 20.6
[3]
  Effect: 32.6
[4]
  Effect: 33.1
[5]
  Effect: 36.1
[6]
  Effect: 37.9
[7]
  Effect: 15
[8]
  inhibition: 33.4%
[9]
  inhibition: 31.7%
[10]
  inhibition: 23%
[11]
  inhibition: 17.4%
[12]
  Tumor size: 2.72
[13]
  RBA: 0.8%

## C[C@]12CC[C@@H]3c4ccc(O)cc4CC[C@H]3[C@@H]1CCC2=O
[14]
  Effect: 40.7

## CCCC/C(=C(/CCCC)c1cccc(OC(C)=O)c1)c1cccc(OC(C)=O)c1
[15]
  Tumor size: 4.1
[13]
  RBA: 0.6%

## CC(=O)Oc1cccc(/C(C)=C(\C)c2cccc(OC(C)=O)c2)c1
[12]
  Tumor size: 3.42
[13]
  RBA: 0.4%

## CC/C(=C(/CC)c1cccc(OC(C)=O)c1)c1cccc(OC(C)=O)c1
[1]
  Effect: 24.3
[16]
  Effect: 15.9
[2]
  Effect: 42
[17]
  Effect: 27.4
[7]
  Effect: 32.7
[18]
  Tumor size: 2.3
[13]
  RBA: 2.2%

## CCC/C(=C(/CCC)c1cccc(OC(C)=O)c1)c1cccc(OC(C)=O)c1
[19]
  Tumor size: 2.32
[13]
  RBA: 1.3%
